{"source": "ChEMBL document CHEMBL4402517", "about": "“Rational modification of Mannich base-type derivatives as novel antichagasic compounds: Synthesis, in vitro and in vivo evaluation” (Bioorg Med Chem, 2019)", "key": {"[1]": {"assay": "Mutagenecity against Salmonella typhimurium TA 100 assessed as number of colonies at 66.7 ug/plate in absence of Sprague-Dawley rat S9 with metabolic activation measured after 48 hrs by Ames test (reference value: 35.7 +/- 0.6)", "format": "toxicity", "settings": "salmonella enterica subsp. enterica serovar typhimurium, s9, 48 h"}, "[2]": {"assay": "Genotoxicity in Salmonella typhimurium TA1535 harboring pSK1002 assessed as umu gene induction at 0.031 mg/ml in presence of Sprague-Dawley rat liver S9 fraction metabolic activation by SOS/umu assay relative to control", "format": "toxicity, subcellular", "settings": "salmonella enterica subsp. enterica serovar typhimurium, read-out: FC", "how_it_was_run": "(§1)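 umu induction in S. typhimurium TA1535/pSK1002, with or without S9 mix, in 96-well format. β-galactosidase read colorimetrically with ONPG substrate. Output given as relative units and induction factor (IF). The run is valid if positive controls reach IF ≥2. A compound counts as genotoxic at IF ≥2 at a concentration giving ≥80% bacterial survival.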"}, "[3]": {"assay": "Genotoxicity in Salmonella typhimurium TA1535 harboring pSK1002 assessed as umu gene induction at 0.001 mg/ml in presence of Sprague-Dawley rat liver S9 fraction metabolic activation by SOS/umu assay relative to control", "format": "toxicity, subcellular", "settings": "salmonella enterica subsp. enterica serovar typhimurium, read-out: FC", "how_it_was_run": "as §1"}, "[4]": {"assay": "Mutagenecity against Salmonella typhimurium TA 100 assessed as number of colonies at 66.7 ug/plate in presence of Sprague-Dawley rat S9 with metabolic activation measured after 48 hrs by Ames test (reference value: 47.3 +/- 5.7)", "format": "toxicity, subcellular", "settings": "salmonella enterica subsp. enterica serovar typhimurium, s9, 48 h"}, "[5]": {"assay": "Genotoxicity in Salmonella typhimurium TA1535 harboring pSK1002 assessed as umu gene induction at 0.004 mg/ml in absence of Sprague-Dawley rat liver S9 fraction metabolic activation by SOS/umu assay relative to control", "format": "toxicity", "settings": "salmonella enterica subsp. enterica serovar typhimurium, read-out: FC", "how_it_was_run": "as §1"}, "[6]": {"assay": "Genotoxicity in Salmonella typhimurium TA1535 harboring pSK1002 assessed as survival at 0.125 mg/ml in absence of Sprague-Dawley rat liver S9 fraction metabolic activation by SOS/umu assay relative to control", "format": "toxicity", "settings": "salmonella enterica subsp. enterica serovar typhimurium, read-out: Survival", "how_it_was_run": "(§2)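 Survival of S. typhimurium TA1535/pSK1002 exposed to a range of compound concentrations with or without S9 mix in 96-well format. Survival percentage measured as the cytotoxicity arm of the SOS/umu test. Concentrations with survival ≥80% are counted as non-cytotoxic.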"}, "[7]": {"assay": "Genotoxicity in Salmonella typhimurium TA1535 harboring pSK1002 assessed as survival at 0.5 mg/ml in presence of Sprague-Dawley rat liver S9 fraction metabolic activation by SOS/umu assay relative to control", "format": "toxicity, subcellular", "settings": "salmonella enterica subsp. enterica serovar typhimurium, read-out: Survival", "how_it_was_run": "as §2"}, "[8]": {"assay": "Mutagenecity against Salmonella typhimurium TA1535 assessed as number of colonies at 22.2 ug/plate in presence of Sprague-Dawley rat S9 measured after 48 hrs by Ames test (reference value: 5 +/- 3.6)", "format": "toxicity, subcellular", "settings": "salmonella enterica subsp. enterica serovar typhimurium, s9, 48 h"}, "[9]": {"assay": "Mutagenecity against Salmonella typhimurium TA97a assessed as number of colonies at 66.7 ug/plate in presence of Sprague-Dawley rat S9 with metabolic activation measured after 48 hrs by Ames test (reference value: 55 +/- 7.1)", "format": "toxicity, subcellular", "settings": "salmonella enterica subsp. enterica serovar typhimurium, s9, 48 h"}, "[10]": {"system": "Trypanosoma cruzi", "assay": "Antitrypanosomal activity against Trypanosoma cruzi MHOM/Pe/2011/Arequipa;DTU 5 epimastigote assessed as effect on parasite glycolytic pathway by measuring increase in succinate excretion at IC50 after 72 hrs by H NMR method relative to control", "format": "functional", "how_it_was_run": "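Cells were spun at 800 × g for 10 min and culture supernatants analysed by 1H NMR. Catabolite peaks were expressed as % variation versus untreated parasites.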"}, "[11]": {"assay": "Genotoxicity in Salmonella typhimurium TA1535 harboring pSK1002 assessed as umu gene induction at 0.5 mg/ml in absence of Sprague-Dawley rat liver S9 fraction metabolic activation by SOS/umu assay relative to control", "format": "toxicity", "settings": "salmonella enterica subsp. enterica serovar typhimurium, read-out: FC", "how_it_was_run": "as §1"}, "[12]": {"assay": "Genotoxicity in Salmonella typhimurium TA1535 harboring pSK1002 assessed as umu gene induction at 0.008 mg/ml in presence of Sprague-Dawley rat liver S9 fraction metabolic activation by SOS/umu assay relative to control", "format": "toxicity, subcellular", "settings": "salmonella enterica subsp. enterica serovar typhimurium, read-out: FC", "how_it_was_run": "as §1"}, "[13]": {"assay": "Genotoxicity in Salmonella typhimurium TA1535 harboring pSK1002 assessed as umu gene induction at 0.25 mg/ml in absence of Sprague-Dawley rat liver S9 fraction metabolic activation by SOS/umu assay relative to control", "format": "toxicity", "settings": "salmonella enterica subsp. enterica serovar typhimurium, read-out: FC", "how_it_was_run": "as §1"}, "[14]": {"assay": "Genotoxicity in Salmonella typhimurium TA1535 harboring pSK1002 assessed as umu gene induction at 0.004 mg/ml in presence of Sprague-Dawley rat liver S9 fraction metabolic activation by SOS/umu assay relative to control", "format": "toxicity, subcellular", "settings": "salmonella enterica subsp. enterica serovar typhimurium, read-out: FC", "how_it_was_run": "as §1"}, "[15]": {"assay": "(§3) Toxicity in BALB/c mouse infected with Trypanosoma cruzi MHOM/Pe/2011/Arequipa;DTU 5 bloodstream trypomastigote assessed as increase in serum aspartate aminotransferase level in chronic phase at 20 mg/kg/day, po administered for 5 consecutive days starting from day 70 post infection and measured at day 76 post infection relative to control", "format": "organism-based", "settings": "in vivo"}, "[16]": {"assay": "(§4) Toxicity in BALB/c mouse infected with Trypanosoma cruzi MHOM/Pe/2011/Arequipa;DTU 5 bloodstream trypomastigote assessed as increase in serum aspartate aminotransferase level in acute phase at 20 mg/kg/day, po administered for 5 consecutive days starting from day 8 post infection and measured on day 100 post infection by biochemical analysis relative to control", "format": "organism-based", "settings": "in vivo"}, "[17]": {"assay": "as §4, with “as decrease” for “as increase”, “serum total bilirubin” for “serum aspartate aminotransferase”, “measured at” for “measured on”, “day 14” for “day 100”", "format": "organism-based", "set-up": "scale not given: the % may be the effect or the level left", "settings": "in vivo"}, "[18]": {"assay": "as §3, with “decrease” for “increase”, “uric acid” for “aspartate aminotransferase”", "format": "organism-based", "set-up": "scale not given: the % may be the effect or the level left", "settings": "in vivo", "how_it_was_run": "(§5)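 Female BALB/c mice (10–12 weeks, 14–20 g; groups of three) were infected i.p. with 5 × 10^5 Arequipa bloodstream trypomastigotes. Dosing was oral at 20 mg/kg/day for 5 days, from day 8 pi (acute) or day 70 pi (chronic), as a 2 mg/ml suspension in 5% DMSO/0.5% HPMC; controls received vehicle. Cyclophosphamide 200 mg/kg i.p. was given at day 80 pi. Serum was collected 2 days post-treatment and at necropsy by cardiac puncture and compared with infected untreated controls.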"}, "[19]": {"assay": "as §3, with “as change” for “as increase”, “infection” for “infection and”, “measured on” for “measured at”, “day 100” for “day 76”", "format": "organism-based", "settings": "in vivo", "how_it_was_run": "as §5"}, "[20]": {"assay": "as §3, with “change” for “increase”, “urea” for “aspartate aminotransferase”", "format": "organism-based", "settings": "in vivo"}, "[21]": {"assay": "as §4, with “total bilirubin” for “aspartate aminotransferase”, “days” for “days starting from day 8 post infection”", "format": "organism-based", "settings": "in vivo"}, "[22]": {"assay": "as §3, with “serum total bilirubin” for “serum aspartate aminotransferase”, “infection” for “infection and”, “measured on” for “measured at”, “day 100” for “day 76”", "format": "organism-based", "settings": "in vivo"}, "[23]": {"system": "Trypanosoma cruzi", "assay": "Inhibition of Trypanosoma cruzi MHOM/Pe/2011/Arequipa;DTU 5 epimastigote Fe-SOD at 25 uM", "how_it_was_run": "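Fe-SOD excreted by exponentially growing T. cruzi Arequipa epimastigotes cultured in supplemented MTL at 28 °C. Protein quantified by Bradford. SOD activity measured by the Beyer–Fridovich method. IC50 from inhibition curves by nonlinear regression. Mean of three independent determinations ± standard deviation.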"}, "[24]": {"assay": "as §3, with “decrease” for “increase”, “alkaline phosphatase” for “aspartate aminotransferase”", "format": "organism-based", "set-up": "scale not given: the % may be the effect or the level left", "settings": "in vivo"}}, "note": "Calls of active or inactive are those of the source. No cut-off for these calls is given here."}
{"smiles": "O=C(CCN1CCN(c2ccc(Cl)cc2)CC1)c1ccc(O)cc1", "values": [{"measurement": "Activity", "setting": "[1]", "result": 38}, {"measurement": "fold induction at 0.031 mg/ml", "setting": "[2]", "result": 0.83}, {"measurement": "fold induction at 0.001 mg/ml", "setting": "[3]", "result": 0.76}, {"measurement": "Activity", "setting": "[4]", "result": 54.7}, {"measurement": "fold induction at 0.004 mg/ml", "setting": "[5]", "result": 0.68}, {"measurement": "viability at 0.125 mg/ml", "setting": "[6]", "result": 198, "unit": "%"}, {"measurement": "viability at 0.5 mg/ml", "setting": "[7]", "result": 157, "unit": "%"}, {"measurement": "Activity", "setting": "[8]", "result": 3}, {"measurement": "Activity", "setting": "[9]", "result": 44}, {"measurement": "Activity", "setting": "[10]", "result": 34, "unit": "%"}, {"measurement": "fold induction at 0.5 mg/ml", "setting": "[11]", "result": 0.26}, {"measurement": "fold induction at 0.008 mg/ml", "setting": "[12]", "result": 0.77}, {"measurement": "fold induction at 0.25 mg/ml", "setting": "[13]", "result": 0.49}, {"measurement": "fold induction at 0.004 mg/ml", "setting": "[14]", "result": 0.71}]}
{"smiles": "O=C(Cn1ccnc1[N+](=O)[O-])NCc1ccccc1", "note": "[BENZNIDAZOLE]", "values": [{"measurement": "Activity", "setting": "[15]", "result": "<= 10%"}, {"measurement": "Activity", "setting": "[16]", "result": "<= 10%"}, {"measurement": "Activity", "setting": "[17]", "result": "<= 10%"}, {"measurement": "Activity", "setting": "[18]", "result": "<= 30%"}, {"measurement": "Activity", "setting": "[19]", "result": "> 10", "unit": "%"}]}
{"smiles": "O=C(CCN1CCN(c2ccc(C(F)(F)F)cc2)CC1)c1ccc(O)cc1", "values": [{"measurement": "Activity", "setting": "[20]", "result": "> 10", "unit": "%"}, {"measurement": "fold induction at 0.031 mg/ml", "setting": "[2]", "result": 0.87}, {"measurement": "fold induction at 0.001 mg/ml", "setting": "[3]", "result": 0.82}, {"measurement": "fold induction at 0.004 mg/ml", "setting": "[5]", "result": 0.69}, {"measurement": "Activity", "setting": "[21]", "result": "> 40", "unit": "%"}, {"measurement": "viability at 0.125 mg/ml", "setting": "[6]", "result": 122, "unit": "%"}, {"measurement": "viability at 0.5 mg/ml", "setting": "[7]", "result": 124, "unit": "%"}, {"measurement": "Activity", "setting": "[22]", "result": "<= 20%"}, {"measurement": "inhibition", "setting": "[23]", "result": "Active"}, {"measurement": "Activity", "setting": "[18]", "result": "<= 20%"}, {"measurement": "Activity", "setting": "[24]", "result": "<= 10%"}, {"measurement": "Activity", "setting": "[19]", "result": "> 10", "unit": "%"}, {"measurement": "fold induction at 0.5 mg/ml", "setting": "[11]", "result": 0.43}, {"measurement": "fold induction at 0.008 mg/ml", "setting": "[12]", "result": 0.83}, {"measurement": "fold induction at 0.25 mg/ml", "setting": "[13]", "result": 0.52}, {"measurement": "fold induction at 0.004 mg/ml", "setting": "[14]", "result": 0.77}]}
